Experiment [1] addresses T1, Glucocorticoid receptor (Homo sapiens) (UniProt P04150).
T1 sequence (whole entry): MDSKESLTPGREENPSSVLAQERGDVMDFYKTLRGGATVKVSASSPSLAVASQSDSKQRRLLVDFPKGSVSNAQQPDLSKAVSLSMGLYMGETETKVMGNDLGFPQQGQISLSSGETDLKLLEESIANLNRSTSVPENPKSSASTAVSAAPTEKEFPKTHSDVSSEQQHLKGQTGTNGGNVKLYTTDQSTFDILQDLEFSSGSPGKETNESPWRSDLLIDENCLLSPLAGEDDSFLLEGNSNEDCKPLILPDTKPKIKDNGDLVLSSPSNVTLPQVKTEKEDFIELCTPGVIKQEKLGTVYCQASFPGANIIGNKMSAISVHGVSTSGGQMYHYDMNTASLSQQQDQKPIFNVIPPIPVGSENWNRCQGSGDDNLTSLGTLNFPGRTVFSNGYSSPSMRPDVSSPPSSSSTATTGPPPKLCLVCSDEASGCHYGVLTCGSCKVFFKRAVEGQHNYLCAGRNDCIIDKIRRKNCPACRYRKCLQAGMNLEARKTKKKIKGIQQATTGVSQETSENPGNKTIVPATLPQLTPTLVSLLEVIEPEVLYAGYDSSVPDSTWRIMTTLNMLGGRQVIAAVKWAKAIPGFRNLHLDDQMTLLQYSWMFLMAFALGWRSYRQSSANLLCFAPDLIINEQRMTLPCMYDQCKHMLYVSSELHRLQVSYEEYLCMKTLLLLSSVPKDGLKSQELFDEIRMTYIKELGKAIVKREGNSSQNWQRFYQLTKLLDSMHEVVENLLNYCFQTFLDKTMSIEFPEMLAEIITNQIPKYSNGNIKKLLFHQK
As to the kind of experiment: Agonist activity at glucocorticoid receptor in HFF assessed as inhibition of IL1-induced IL-6 production after 18 to 24 hrs relative to Dexamethasone. It is filed as functional. Put shortly: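 Human foreskin fibroblasts stimulated with IL-1 (1 ng/mL) in the presence of test compound, incubated at 37 °C for 18–24 h. IL-6 in the culture medium was quantified by electrochemiluminescence, DELFIA or ELISA. IC50 and % maximal efficacy were reported.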

Experiment [2] deals with T2, Glucocorticoid receptor (Homo sapiens, UniProt P04150).
T2 sequence (P04150 whole entry): T1 sequence (whole entry)
Description: Transactivation activity of glucocorticoid receptor in HFF assessed as induction of aromatase activity by measuring beta-estradiol activity after 18 to 24 hrs by ELISA. The conditions noted are these: read-out: EC50. On the technique in general: In an ELISA, binding on a coated surface is turned into a signal by an enzyme label.

Experiment [3] has as its target T1, Glucocorticoid receptor (Homo sapiens). As to the kind of experiment: Transactivation activity of glucocorticoid receptor in HFF assessed as induction of aromatase activity by measuring beta-estradiol activity after 18 to 24 hrs by ELISA relative to Dexamethasone.
In experiment [4] the target is T2, Glucocorticoid receptor. Description: Agonist activity at glucocorticoid receptor in human HeLa cells transfected with luciferase gene linked to MMTV promoter assessed as luciferase transactivation activity. In kind it is functional, cell-based.
Experiment [5] deals with T1, Glucocorticoid receptor (Homo sapiens). Description: Agonist activity at glucocorticoid receptor in human HeLa cells transfected with luciferase gene linked to MMTV promoter assessed as luciferase transactivation activity relative to Dexamethasone. It is filed as functional, cell-based. An outline of the steps: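 HeLa cells stably carrying an MMTV-luciferase construct were exposed to compound for 6 h at 37 °C, 5% CO2. Cells were then lysed and luminescence read with a Steady-Glo reagent. EC50 and % maximal efficacy were reported.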

The subject of experiment [6] is Mus musculus. As to the kind of experiment: Antiinflammatory activity in mouse plasma assessed as inhibition of LPS-induced TNFalpha production at 3 mg/kg, po administered 1 hr before LPS challenge measured after 1 hr. It is filed as functional. An outline of the steps:
(§1)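 Mice received compound orally in Cremophor RH 1 h before LPS challenge. Plasma TNF-α was measured 1 h after challenge. n = 8 per group; doses were 3 and 10 mg/kg.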

The subject of experiment [7] is Mus musculus. As to the kind of experiment: Antiinflammatory activity in mouse plasma assessed as inhibition of LPS-induced TNFalpha production at 10 mg/kg, po administered 1 hr before LPS challenge measured after 1 hr. It is filed as functional. An outline of the steps: as §1
In experiment [8] the test system is Mus musculus. Description: Antiinflammatory activity in po dosed mouse plasma assessed as inhibition of LPS-induced TNFalpha production administered 1 hr before LPS challenge measured after 1 hr. It is filed as functional. An outline of the steps:
as §1

The target of experiment [9] is T2, Glucocorticoid receptor. Description: Displacement of tetramethylrhodamine-labeled Dexamethasone from human recombinant glucocorticoid receptor expressed in baculovirus infected insect cells by fluorescence polarization assay. Background: In fluorescence polarisation assays a small probe gives low polarisation when free and higher when bound to something large.

A further experiment has as its target T3, Progesterone receptor (Homo sapiens, UniProt P06401).
T3 sequence (P06401 whole entry): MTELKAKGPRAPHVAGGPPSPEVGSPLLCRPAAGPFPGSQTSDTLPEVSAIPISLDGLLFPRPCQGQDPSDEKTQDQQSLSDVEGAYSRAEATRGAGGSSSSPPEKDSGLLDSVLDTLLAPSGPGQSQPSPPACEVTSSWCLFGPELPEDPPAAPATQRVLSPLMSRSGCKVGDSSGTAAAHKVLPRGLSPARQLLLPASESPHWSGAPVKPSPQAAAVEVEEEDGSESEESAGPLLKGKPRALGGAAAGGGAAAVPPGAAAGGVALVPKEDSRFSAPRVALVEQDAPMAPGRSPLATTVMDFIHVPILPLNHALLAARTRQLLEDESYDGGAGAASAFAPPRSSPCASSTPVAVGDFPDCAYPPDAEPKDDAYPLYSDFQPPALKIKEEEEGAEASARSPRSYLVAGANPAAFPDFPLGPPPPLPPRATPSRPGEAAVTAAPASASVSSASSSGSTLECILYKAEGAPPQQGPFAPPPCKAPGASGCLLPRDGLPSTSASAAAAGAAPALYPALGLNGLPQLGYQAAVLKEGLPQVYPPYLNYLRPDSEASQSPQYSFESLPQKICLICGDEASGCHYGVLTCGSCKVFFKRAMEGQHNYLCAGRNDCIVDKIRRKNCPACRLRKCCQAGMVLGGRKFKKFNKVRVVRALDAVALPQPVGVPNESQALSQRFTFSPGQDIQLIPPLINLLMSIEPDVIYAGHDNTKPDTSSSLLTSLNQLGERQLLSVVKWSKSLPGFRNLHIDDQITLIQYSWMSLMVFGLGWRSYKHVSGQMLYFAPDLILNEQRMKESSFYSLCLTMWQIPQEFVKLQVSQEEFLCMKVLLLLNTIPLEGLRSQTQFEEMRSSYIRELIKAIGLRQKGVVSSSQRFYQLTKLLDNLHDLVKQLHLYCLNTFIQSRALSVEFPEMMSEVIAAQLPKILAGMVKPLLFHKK
As to the kind of experiment: Displacement of tetramethylrhodamine-labeled RU-486 from human recombinant progesterone receptor expressed in baculovirus infected insect cells by fluorescence polarization assay. An outline of the steps: (§2)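 Fluorescence polarization competition assays with recombinant human receptors in lysates of baculovirus-infected insect cells. Reactions contained 1% DMSO and ran 1 h at room temperature.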

Experiment [10] has as its target T4, Mineralocorticoid receptor (Homo sapiens, UniProt P08235).
T4 sequence (P08235 whole entry): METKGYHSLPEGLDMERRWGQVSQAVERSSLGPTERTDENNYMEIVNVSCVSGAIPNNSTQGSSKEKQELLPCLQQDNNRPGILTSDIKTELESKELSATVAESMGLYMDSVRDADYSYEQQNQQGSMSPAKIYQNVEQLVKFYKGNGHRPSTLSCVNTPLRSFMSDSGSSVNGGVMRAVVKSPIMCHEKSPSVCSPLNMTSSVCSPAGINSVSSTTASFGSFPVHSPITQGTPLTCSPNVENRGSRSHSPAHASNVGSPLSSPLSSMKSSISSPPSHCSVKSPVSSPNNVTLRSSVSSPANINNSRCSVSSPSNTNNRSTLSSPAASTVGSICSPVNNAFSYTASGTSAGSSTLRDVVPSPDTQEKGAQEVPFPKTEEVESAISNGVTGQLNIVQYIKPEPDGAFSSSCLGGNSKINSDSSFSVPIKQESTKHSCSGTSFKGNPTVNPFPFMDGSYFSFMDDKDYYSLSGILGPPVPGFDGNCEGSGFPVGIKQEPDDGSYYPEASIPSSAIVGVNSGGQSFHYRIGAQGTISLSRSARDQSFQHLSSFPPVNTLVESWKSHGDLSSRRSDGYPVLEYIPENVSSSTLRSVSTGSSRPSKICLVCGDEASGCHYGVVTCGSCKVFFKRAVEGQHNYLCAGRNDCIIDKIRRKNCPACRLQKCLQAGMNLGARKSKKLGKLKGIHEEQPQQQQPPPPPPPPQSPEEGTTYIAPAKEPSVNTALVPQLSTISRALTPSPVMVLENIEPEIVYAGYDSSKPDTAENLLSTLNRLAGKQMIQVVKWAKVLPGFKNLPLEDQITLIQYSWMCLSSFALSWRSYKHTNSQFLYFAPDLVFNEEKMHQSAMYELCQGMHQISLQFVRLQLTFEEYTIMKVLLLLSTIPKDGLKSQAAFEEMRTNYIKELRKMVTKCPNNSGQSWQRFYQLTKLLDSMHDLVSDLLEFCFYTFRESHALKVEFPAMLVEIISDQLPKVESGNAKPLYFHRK
Description: Displacement of tetramethylrhodamine-labeled Dexamethasone from human recombinant mineralocorticoid receptor expressed in baculovirus infected insect cells by fluorescence polarization assay. Put shortly:
as §2

Experiment [11] has as its target T2, Glucocorticoid receptor. As to the kind of experiment: Agonist activity at glucocorticoid receptor in HFF assessed as inhibition of IL1-induced IL-6 production after 18 to 24 hrs. In kind it is functional.
Experiment [12] has as its target T5, Androgen receptor (Homo sapiens) (UniProt P10275).
T5 sequence (whole entry): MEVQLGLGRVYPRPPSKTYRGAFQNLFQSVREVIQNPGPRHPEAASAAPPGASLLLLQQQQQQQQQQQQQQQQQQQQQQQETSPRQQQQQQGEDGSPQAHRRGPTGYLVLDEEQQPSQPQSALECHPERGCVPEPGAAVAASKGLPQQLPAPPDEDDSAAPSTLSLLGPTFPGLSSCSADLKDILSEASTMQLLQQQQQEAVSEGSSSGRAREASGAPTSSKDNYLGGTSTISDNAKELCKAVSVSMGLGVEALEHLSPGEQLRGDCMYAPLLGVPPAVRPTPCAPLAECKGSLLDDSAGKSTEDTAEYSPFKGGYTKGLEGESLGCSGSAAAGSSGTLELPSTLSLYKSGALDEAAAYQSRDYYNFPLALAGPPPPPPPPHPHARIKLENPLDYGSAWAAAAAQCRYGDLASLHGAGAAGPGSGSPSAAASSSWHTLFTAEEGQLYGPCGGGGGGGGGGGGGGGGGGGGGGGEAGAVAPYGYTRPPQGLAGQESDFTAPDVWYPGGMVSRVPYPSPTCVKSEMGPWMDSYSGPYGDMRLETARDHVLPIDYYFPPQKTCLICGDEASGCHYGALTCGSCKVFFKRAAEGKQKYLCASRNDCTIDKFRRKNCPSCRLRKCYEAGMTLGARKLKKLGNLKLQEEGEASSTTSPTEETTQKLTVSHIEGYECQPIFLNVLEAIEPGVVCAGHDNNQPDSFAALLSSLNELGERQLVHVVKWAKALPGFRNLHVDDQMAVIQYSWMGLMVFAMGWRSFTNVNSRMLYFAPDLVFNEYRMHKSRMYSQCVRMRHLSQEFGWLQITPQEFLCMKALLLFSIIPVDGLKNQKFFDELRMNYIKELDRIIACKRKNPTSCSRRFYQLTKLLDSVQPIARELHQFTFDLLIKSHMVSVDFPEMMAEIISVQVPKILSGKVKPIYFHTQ
Description: Displacement of [3H]-testosterone from human recombinant androgen receptor expressed in baculovirus infected insect cells at 1100 nM. Put shortly:
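Competition of test compound at a single concentration against 10 nM ³H-testosterone for binding to recombinant human AR in lysates of baculovirus-infected cells. Dihydrotestosterone at 2 µM served as the positive control. Results are expressed as % of control.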
(In a radioligand displacement assay an active substance lowers the binding of a labelled ligand.)

The text below walks through data of ChEMBL document CHEMBL1909618, “Non-steroidal dissociated glucocorticoid agonists: indoles as A-ring mimetics and function-regulating pharmacophores” (Bioorg Med Chem Lett, 2011).

The source made the active and inactive calls. No cut-off for these calls is given here.

A word on the EC50: it is the concentration giving half of the maximal effect. Usually inhibition in vivo stands for the drop in the measured response relative to a control, in per cent. In general, ED50 refers to the dose that gives a 50% effect, or the effect in half of the subjects. What is called IC50 is the concentration that inhibits the measured activity by half. Regarding `CC(C)(CC(O)(Cc1cc2ccc(C#N)cc2[nH]1)C(F)(F)F)c1cc(S(C)(=O)=O)cc2c1OCC2` (racemic), the Efficacy in experiment [1] was determined as 89%; in experiment [3] it was 98%; in experiment [5] it was 10%. Besides, the EC50 is 0.125 µM at Glucocorticoid receptor [2] and above 2 µM on Glucocorticoid receptor [4]. The inhibition in vivo at 3 mg/kg in the experiment with Mus musculus [6] is 66%. For the same compound, the inhibition in vivo at 10 mg/kg in the experiment with Mus musculus [7] is 66%. Also, in the experiment with Mus musculus [8], the 50% effective dose (ED50) was below 10 mg/kg. Also, the IC50 is 0.005 µM on Glucocorticoid receptor [9], above 2 µM at Progesterone receptor, 0.43 µM in experiment [10] and 0.039 µM at Glucocorticoid receptor [11].

Consider `CC(C)(CC(O)(Cc1cc2cc(C#N)ccc2[nH]1)C(F)(F)F)c1cc(S(C)(=O)=O)cc2c1OCC2` (racemic), for which the Efficacy in experiment [1] was determined as 85%; in experiment [3], 63%; in experiment [5] it was 4%. Also, the 50% effective concentration (EC50) at Glucocorticoid receptor [2] was 0.08 µM; on Glucocorticoid receptor [4], above 2 µM. Moreover, the inhibition result in the experiment with Mus musculus [6] was “inactive”. Moreover, the inhibition in vivo at 10 mg/kg in the experiment on Mus musculus [7] was found to be 77%. In addition, the ED50 with Mus musculus [8] was below 10 mg/kg. Moreover, the IC50 on Glucocorticoid receptor [9] was 0.005 µM; at Progesterone receptor, above 2 µM; in [10], 1.45 µM; on Glucocorticoid receptor [11], 0.049 µM.

Take `COc1ccc(F)cc1C(C)(C)CC(O)(Cc1cc2ccccc2[nH]1)C(F)(F)F` (racemic): the 50% effective concentration (EC50) at Glucocorticoid receptor [2] stood at 0.023 µM. The Efficacy in [3] came out at 93%. In addition, the IC50 at Glucocorticoid receptor [9] came to 0.022 µM; at Progesterone receptor, 0.29 µM; on Glucocorticoid receptor [11], 0.007 µM. Moreover, in [12], the result was inactive.
